# Data as given in ChEMBL document CHEMBL4665832, “Benzylidene thiazolidinediones: Synthesis, in vitro investigations of antiproliferative mechanisms and in vivo efficacy determination in combination with Imatinib” (Bioorg Med Chem Lett, 2020).
# The source made the active and inactive calls. The calls are words filed in the database; no cut-off is given here.
# Legend:
# K562 [1] = assay: Anticancer activity against human K562 cells assessed as cell growth inhibition at 1 uM by MTT assay relative to control; format: functional; settings: read-out: GI
# Summary of the method: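 K562 cells given imatinib 1 µM or test compound 1 µM alone, or imatinib 1 µM plus test compound 1 µM. Proliferation read by MTT assay and expressed as % inhibition.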
# [2] = Cytotoxicity against hepatocytes (unknown origin) assessed as cell growth by MTT assay relative to control; format: cell-based, Hepatocyte; set-up: concentration or dose not given beside the values
# PC-3 = assay: Antiproliferative activity against human PC-3 cells assessed as cell growth inhibition; format: functional
# Summary of the method: (§1)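 Cell lines screened for growth inhibition and GI₅₀ derived. Each value is the mean of 3 independent experiments.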
# HOP-62 = assay: Antiproliferative activity against human HOP-62 cells assessed as cell growth inhibition; format: functional; summary of the method: as §1
# MCF7 = assay: Antiproliferative activity against human MCF7 cells assessed as cell growth inhibition; format: functional; summary of the method: as §1
# K562 [3] = assay: Antiproliferative activity against human K562 cells assessed as cell growth inhibition; format: functional; summary of the method: as §1
# KB = assay: Antiproliferative activity against human KB cells assessed as cell growth inhibition; format: functional; summary of the method: as §1
# [4] = Antiproliferative activity against human GURAV cells assessed as cell growth inhibition; format: functional; summary of the method: as §1
# HL-60 = assay: Antiproliferative activity against human HL-60 cells assessed as cell growth inhibition; format: functional; summary of the method: as §1
# U-937 = assay: Antiproliferative activity against human U-937 cells assessed as cell growth inhibition; format: functional; summary of the method: as §1
# Jurkat = assay: Antiproliferative activity against human Jurkat cells assessed as cell growth inhibition; format: functional; summary of the method: as §1
# MOLT-4 = assay: Antiproliferative activity against human MOLT-4 cells assessed as cell growth inhibition; format: functional; summary of the method: as §1
# K562 [5] = assay: Downregulation of cyclin-D1 expression in human K562 cells at 10 to 20 uM measured after 48 to 72 hrs by Western blot analysis; format: functional, cell-based; settings: dose microM 10-20, time hrs 48-72
# Summary of the method: (§2)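 K562 cells treated at 10 or 20 µM for 24, 48 or 72 h. PCNA and cyclin D1 detected by Western blot, bands quantified and normalised to actin. Means of three separate experiments, SD, P < 0.05.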
# K562 [6] = assay: Cell cycle arrest in human K562 cells assessed as accumulation at G2/M phase at 5 uM measured after 24 hrs by flow cytometry analysis; format: functional, cell-based
# Summary of the method: (§3)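 K562 cells exposed to 5 µM for 24 h, then cell-cycle phase distribution measured by flow cytometry. Untreated cells served as negative control and DMSO as vehicle control. SEM of n = 3. Two-tailed Student's t-test, P < 0.05.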
# K562 [7] = assay: Cell cycle arrest in human K562 cells assessed as increase in cells accumulation at G0/G1 phase measured after 24 to 72 hrs by flow cytometry analysis; format: functional, cell-based; settings: dose microM 5-20, time hrs 24-72
# Summary of the method: (§4)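 K562 cells exposed to 5, 10 or 20 µM and sampled at 24, 48 and 72 h. Phase distribution (G0/G1, S, G2/M) measured by flow cytometry. Untreated and DMSO vehicle controls. SEM of n = 3. Two-tailed t-test, P < 0.05.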
# K562 [8] = assay: Potentiation of imatinib-induced anticancer activity against human K562 cells assessed as cell growth inhibition at 1 uM by MTT assay (reference value: 71%); format: functional; settings: read-out: GI
# K562 [9] = assay: Cell cycle arrest in human K562 cells assessed as decrease in cells accumulation at S phase at 5 to 20 uM measured by flow cytometry analysis; format: functional, cell-based; settings: dose microM 5-20, time hrs 24-72, TDE = time-dependent effect; summary of the method: as §4
# K562 [10] = assay: Potentiation of imatinib-induced antitumor activity against human K562 cells xenografted in mouse assessed as reduction in tumor volume at 100 mg/kg, ip administered for 30 days co-treated with imatinib at 100 mg/kg and measured every day for 30 days; format: functional, organism-based; settings: time 30.0 day
# Summary of the method: (§5)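 Mice implanted subcutaneously in the right rear flank with 6 × 10⁶ K562 cells/100 μl in 50% matrigel. Dosed intraperitoneally: compound alone 200 mg/kg, or compound 100 mg/kg plus imatinib 100 mg/kg; controls were imatinib 100 mg/kg and saline. Tumour volume tracked over time, n = 6. Dunnett's test against control.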
# K562 [11] = assay: Cell cycle arrest in human K562 cells assessed as accumulation at G0/G1 phase at 5 uM measured after 24 hrs by flow cytometry analysis; format: functional, cell-based; summary of the method: as §3
# K562 [12] = assay: Cell cycle arrest in human K562 cells assessed as accumulation at S phase at 5 uM measured after 24 hrs by flow cytometry analysis; format: functional, cell-based; summary of the method: as §3
# K562 [13] = assay: Downregulation of PCNA expression in human K562 cells at 20 uM measured after 72 hrs by Western blot analysis; format: functional, cell-based; summary of the method: as §2
# K562 [14] = assay: Cell cycle arrest in human K562 cells assessed as decrease in cells accumulation at S phase measured after 24 to 72 hrs by flow cytometry analysis; format: functional, cell-based; settings: dose microM 5-20, time hrs 24-72; summary of the method: as §4
# [15] = Acute toxicity in po dosed mouse assessed as mortality; format: organism-based; settings: in vivo
# Summary of the method: (§6)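 Healthy mice were given oral doses that increased over the study period. Each higher dose was given only if the previous dose was well tolerated. All animals were monitored for body weight loss, behavioural changes and mortality to set the maximum tolerated dose.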
# K562 [16] = assay: Antitumor activity against human K562 cells xenografted in mouse assessed as reduction in tumor volume at 200 mg/kg, ip administered for 30 days and measured every day for 30 days; format: functional, organism-based; settings: time 30.0 day; summary of the method: as §5
# K562 [17] = assay: Downregulation of cyclin-D1 expression in human K562 cells at 10 to 20 uM measured after 24 hrs by Western blot analysis; format: functional, cell-based; settings: dose microM 10-20, time 24.0 hrs; summary of the method: as §2
# [18] = Acute toxicity in po dosed mouse assessed as body weight loss; format: organism-based; settings: in vivo; summary of the method: as §6
# K562 [19] = assay: Cell cycle arrest in human K562 cells assessed as decrease in cells accumulation at G2/M phase measured after 24 to 72 hrs by flow cytometry analysis; format: functional, cell-based; settings: dose microM 5-20, time hrs 24-72; summary of the method: as §4
# K562 [20] = assay: Downregulation of PCNA expression in human K562 cells at 10 to 20 uM measured after 48 hrs by Western blot analysis; format: functional, cell-based; settings: dose microM 10-20, time 48.0 hrs; summary of the method: as §2
# K562 [21] = assay: Cell cycle arrest in human K562 cells assessed as decrease in cells accumulation at G2/M phase at 5 to 20 uM measured by flow cytometry analysis; format: functional, cell-based; settings: dose microM 5-20, time hrs 24-72, TDE = time-dependent effect; summary of the method: as §4
# K562 [22] = assay: Cell cycle arrest in human K562 cells assessed as increase in cells accumulation at G0/G1 phase at 5 to 20 uM measured by flow cytometry analysis; format: functional, cell-based; settings: dose microM 5-20, time hrs 24-72, TDE = time-dependent effect; summary of the method: as §4
# K562 [23] = assay: Downregulation of PCNA expression in human K562 cells at 10 to 20 uM measured after 24 hrs by Western blot analysis; format: functional, cell-based; settings: dose microM 10-20, time 24.0 hrs; summary of the method: as §2
# [24] = Acute toxicity in po dosed mouse assessed as maximum tolerated dose; format: organism-based; settings: in vivo; summary of the method: as §6
# A549 = assay: Antiproliferative activity against human A549 cells assessed as cell growth inhibition; format: functional; summary of the method: as §1
# NCI-H226 = assay: Antiproliferative activity against human NCI-H226 cells assessed as cell growth inhibition; format: functional; summary of the method: as §1
smiles,measurement,setting,value
Cc1ccc(NC(=O)c2ccc(CN3CCN(C)CC3)cc2)cc1Nc1nccc(-c2cccnc2)n1 [IMATINIB],inhibition of growth at 1 µM,K562 [1],71%
O=C(COc1ccc(/C=C2\SC(=O)NC2=O)cc1)Nc1ccccn1,viability,[2],> 70%
O=C(COc1ccc(/C=C2\SC(=O)NC2=O)cc1)Nc1c(F)cc(Br)cc1F,GI50,PC-3,> 100 µM
same,viability,[2],> 70%
same,GI50,HOP-62,75.2 µM
same,GI50,MCF7,57.3 µM
same,GI50,K562 [3],23.1 µM
same,GI50,KB,> 100 µM
same,GI50,[4],64.1 µM
O=C(COc1ccc(/C=C2\SC(=O)NC2=O)cc1)Nc1c(Cl)cccc1Cl,GI50,HL-60,97.6 µM
same,GI50,PC-3,> 100 µM
same,GI50,U-937,60 µM
same,GI50,Jurkat,21.9 µM
same,viability,[2],> 70%
same,GI50,HOP-62,> 100 µM
same,GI50,MOLT-4,> 100 µM
same,GI50,MCF7,61.7 µM
same,GI50,K562 [3],6.7 µM
same,GI50,KB,> 100 µM
same,GI50,[4],56.8 µM
Cc1cccc(NC(=O)COc2ccc(/C=C3\SC(=O)NC3=O)cc2)n1,GI50,PC-3,58.3 µM
same,viability,[2],> 70%
same,GI50,HOP-62,81.4 µM
same,GI50,MCF7,28.3 µM
same,GI50,K562 [3],10.7 µM
same,GI50,KB,75 µM
same,GI50,[4],60.9 µM
O=C(COc1ccc(/C=C2\SC(=O)NC2=O)cc1)Nc1ccc(F)cc1F,inhibition,K562 [5],Active
same,GI50,HL-60,47.8 µM
same,inhibition of growth at 1 µM,K562 [1],62%
same,GI50,PC-3,> 100 µM
same,Activity,K562 [6],Active
same,GI50,U-937,35.6 µM
same,GI50,Jurkat,34.6 µM
same,viability,[2],> 70%
same,GI50,HOP-62,> 100 µM
same,GI50,MOLT-4,40.3 µM
same,Activity,K562 [7],Dose-dependent effect
same,inhibition of growth at 1 µM,K562 [8],79%
same,Activity,K562 [9],Tde
same,GI50,MCF7,65.8 µM
same,Activity,K562 [10],Active
same,Activity,K562 [11],Active
same,Activity,K562 [12],Active
same,inhibition,K562 [13],Active
same,Activity,K562 [14],Dose-dependent effect
same,Activity,[15],Non-Toxic
same,Activity,K562 [16],Active
same,inhibition,K562 [17],inactive
same,Activity,[18],Non-Toxic
same,GI50,K562 [3],0.9 µM
same,Activity,K562 [19],Dose-dependent effect
same,inhibition,K562 [20],inactive
same,Activity,K562 [21],Tde
same,Activity,K562 [22],Tde
same,GI50,KB,> 100 µM
same,inhibition,K562 [23],inactive
same,GI50,[4],61.4 µM
same,MTD,[24],2000 mg/kg
CCCCC1=NC2(CCCC2)C(=O)N1NC(=O)COc1ccc(/C=C2\SC(=O)NC2=O)cc1,viability,[2],> 70%
Cc1c(NC(=O)COc2ccc(/C=C3\SC(=O)NC3=O)cc2)c(=O)n(-c2ccccc2)n1C,viability,[2],> 70%
O=C(COc1ccc(/C=C2\SC(=O)NC2=O)cc1)Nc1ccc(Cl)cc1,GI50,HL-60,52.4 µM
same,GI50,PC-3,83.4 µM
same,GI50,U-937,46.3 µM
same,GI50,Jurkat,> 100 µM
same,viability,[2],> 70%
same,GI50,HOP-62,36.1 µM
same,GI50,MOLT-4,42.7 µM
same,GI50,MCF7,51.1 µM
same,GI50,K562 [3],7.4 µM
same,GI50,KB,50.3 µM
same,GI50,[4],35.6 µM
Cc1cc(NC(=O)COc2ccc(/C=C3\SC(=O)NC3=O)cc2)no1,viability,[2],> 70%
Cc1cnc(NC(=O)COc2ccc(/C=C3\SC(=O)NC3=O)cc2)s1,viability,[2],> 70%
same,GI50,A549,88.7 µM
same,GI50,NCI-H226,57.8 µM
Cc1cc(Br)ccc1NC(=O)COc1ccc(/C=C2\SC(=O)NC2=O)cc1,GI50,PC-3,> 100 µM
same,viability,[2],> 70%
same,GI50,HOP-62,> 100 µM
same,GI50,MCF7,66.8 µM
same,GI50,K562 [3],20.7 µM
same,GI50,KB,> 100 µM
same,GI50,[4],69.7 µM
O=C(COc1ccc(/C=C2\SC(=O)NC2=O)cc1)Nc1ccc(C(F)(F)F)cc1Cl,GI50,PC-3,> 100 µM
same,viability,[2],> 70%
same,GI50,HOP-62,> 100 µM
same,GI50,MCF7,67.4 µM
same,GI50,K562 [3],16.3 µM
same,GI50,KB,78.6 µM
same,GI50,[4],99.3 µM
